Measurements collected from several papers.
Protocols differ between the studies behind these lines.
Cell line: NCI-H460
Read-out: cell growth or viability

`CC(=O)c1ccc(/N=N/c2cc(/C=C/C(=O)O)ccc2O)cc1` has an IC50 of > 50 µM (MTT).
`COc1cc2oc(-c3ccc(O)cc3)cc(=O)c2c(O)c1OC` has an IC50 of 26.2 µM (48 h).
The IC50 of `COc1cc(C/C=C/c2ccc(O)cc2)ccc1O` is reported as 19.9 µg/mL (MTT; 24 h).
The IC50 of `C=CC(=O)Nc1cc(Nc2nc(N3CCc4sccc4C3)c3sccc3n2)c(OC)cc1N1CCN(C)CC1` is reported as 0.913 µM (MTT).
For `CC(=O)c1cccc(/N=N/c2cc(/C=C/C(=O)O)ccc2O)c1`, the IC50 was > 50 µM (MTT).
For `O=c1[nH]cc(F)c(=O)[nH]1`, the IC50 was 43.1 µM (MTT; 48 h).
The IC50 of `CCC(=O)Nc1cc(Nc2nc(N3CCc4sccc4C3)c3cccnc3n2)c(OC)cc1N1CCN(CC)CC1` is reported as 1.16 µM (MTT).
`O=C(O)c1cc(O)c(O)c(O)c1` gave an IC50 of 14.9 µM (MTT).
The IC50 of `C(/Cc1ccc(OCc2ccccc2)cc1)=C(\COCc1ccccc1)c1ccc(OCc2ccccc2)cc1` is reported as 48.3 µg/mL (MTT; 24 h).
The IC50 of `CCC(=O)Nc1cc(Nc2nc(N3CCc4sccc4C3)c3cccnc3n2)c(OC)cc1N1CCN(C(C)=O)CC1` is reported as > 50 µM (MTT).
With `CCN1CCN(Cc2ccc(Nc3ncc(F)c(-c4cc(F)c5nc(C)n(C(C)C)c5c4)n3)nc2)CC1` the IC50 was 0.962 µM (CCK-8).
For `COc1cc(/C=C/Cc2ccc(O)c(OC)c2)ccc1O`, the IC50 was 17.5 µg/mL (MTT; 24 h).
`Cc1ccc(-c2ccc(O)cc2)c(C(=C2C=CC(=O)C=C2)c2ccc(O)cc2)c1C#Cc1ccc(O)cc1` has an IC50 of 15.5 µM (MTT; 48 h).
`COc1ccc(C/C=C(/CO)c2ccc(OC)cc2)cc1` has an IC50 of 30.9 µg/mL (MTT; 24 h).
For `Cc1ccc(-c2ccc(CCCN(O)C(=O)CP(=O)(O)O)cc2)cc1`, the IC50 was 229 µM (MTT; 96 h).
The IC50 of `COc1cc(CNC(=O)CCCC/C=C/C(C)C)ccc1OCc1cn(-c2ccc(C#N)cc2)nn1` is reported as 5.55 µM (SRB).
`C=CC(=O)Nc1cc(Nc2nc(Nc3cnn(C)c3)c3sccc3n2)c(OC)cc1N(C)CCN(C)C` gave an IC50 of > 50 µM (MTT).
`COc1ccc(C/C=C/c2ccc(O)c(OC)c2)cc1` has an IC50 of 12.3 µg/mL (MTT; 24 h).
`O=c1[nH]cc(S(=O)(=O)Nc2cccc(-c3nnc(-c4cccc(Cl)c4)o3)c2)c(=O)[nH]1` gave an IC50 of 2.83 µM (MTT; 24 h).
With `COc1ccc(-c2cc(=O)c3c(O)c(OC)c(OC)cc3o2)cc1O` the IC50 was 37.5 µM (48 h).
With `CCC(=O)Nc1cc(Nc2nc(N3CCc4sccc4C3)c3cccnc3n2)c(OC)cc1N1CCSCC1` the IC50 was 14.3 µM (MTT).
`CC(=O)c1cccc(N=Nc2c(C(=O)O)cc(O)c(O)c2O)c1` gave an IC50 of 9.5 µM (MTT).
`COc1cc(CNC(=O)CCCC/C=C/C(C)C)ccc1O` gave an IC50 of 30.7 µM (SRB).
`C=C(Cl)C(=O)Nc1cc(Nc2nc(N3CCc4sccc4C3)c3sccc3n2)c(OC)cc1N(C)CCN(C)C` gave an IC50 of 2.33 µM (MTT).
With `COc1ccc(C/C=C/c2cc(OC)cc(OC)c2)cc1` the IC50 was 77.3 µg/mL (MTT; 24 h).
With `COc1cc(N(C)CCN(C)C)c(NC(=O)C=C(C)C)cc1Nc1nc(N2CCc3sccc3C2)c2sccc2n1` the IC50 was 0.533 µM (MTT).
`CC(C)C[C@H](NC(=O)[C@H](Cc1ccccc1)NC(=O)c1cnccn1)B(O)O` gave an IC50 of 0.03 µM (ATP luminescence).
`C=CC(=O)Nc1cc(Nc2nc(N3CCc4sccc4C3)c3cccnc3n2)c(OC)cc1N1CCN(CC)CC1` has an IC50 of 0.652 µM (MTT).
For `O=C1NC(=NCc2cccs2)S/C1=C\c1ccc2ncccc2c1`, the IC50 was > 10 µM.
